From ChEMBL document CHEMBL3425426, “Discovery of DS-1558: A Potent and Orally Bioavailable GPR40 Agonist” (ACS Med Chem Lett, 2015)
Active and inactive are the calls of the source. The calls are words filed in the database; no cut-off is given here.

Key:
[1] = target: Free fatty acid receptor 1 (Homo sapiens, UniProt O14842); test: Agonist activity at human GPR40 expressed in CHO cells assessed as calcium flux by FLIPR assay; type: functional, cell-based
Rattus norvegicus [2] = test: Reduction in glucose excursion in ZDF rat at 10 mg/kg, po dosed 30 mins before glucose challenge by OGTT method; type: functional, organism-based; design: dose 10 mg/kg
Outline: (§1)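 Male Zucker diabetic fatty rats, 9 weeks old, n = 6 per group. Oral dose given 30 min before an oral glucose challenge of 2 g/kg. Plasma glucose and plasma insulin were followed over time after the challenge. Values are reported as mean ± standard error.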

Rattus norvegicus [3] = test: Increase in plasma insulin level in ZDF rat at 10 mg/kg, po dosed 30 mins before glucose challenge by OGTT method; type: functional, organism-based; design: dose 10 mg/kg; outline: as §1

Chain of Free fatty acid receptor 1 (O14842 whole entry): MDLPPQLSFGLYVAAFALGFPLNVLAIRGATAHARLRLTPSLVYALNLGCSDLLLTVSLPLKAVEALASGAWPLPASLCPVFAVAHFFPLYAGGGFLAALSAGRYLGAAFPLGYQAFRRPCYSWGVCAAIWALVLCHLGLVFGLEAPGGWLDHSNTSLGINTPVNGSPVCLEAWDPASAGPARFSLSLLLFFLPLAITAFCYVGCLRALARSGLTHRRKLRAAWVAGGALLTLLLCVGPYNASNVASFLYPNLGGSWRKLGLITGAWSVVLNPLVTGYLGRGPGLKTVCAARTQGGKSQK

SMILES	EC50 [1]	Activity (Rattus norvegicus [2])	Activity (Rattus norvegicus [3])
CCO[C@@H](CC(=O)O)c1ccc(O[C@H]2CCc3c2cccc3C(F)(F)F)cc1	19 nM		
N[C@@H](CC(=O)N1CCn2c(nnc2C(F)(F)F)C1)Cc1cc(F)c(F)cc1F		Active	Active
CCO[C@@H](CC(=O)O)c1ccc(OC2Cc3ccccc3C2)cc1	83 nM		
CCO[C@H](CC(=O)O)c1ccc(OCc2ccc(Cl)c(Cl)c2)cc1	360 nM		

More lines, main results first:

EC50 [1]	SMILES	Activity (Rattus norvegicus [2])	Activity (Rattus norvegicus [3])
69 nM	CCO[C@@H](CC(=O)O)c1ccc(O[C@H]2CCc3ccccc32)cc1		
29 nM	CCO[C@@H](CC(=O)O)c1ccc(O[C@@H]2CCc3c(C)cccc32)cc1		
5 nM	CCO[C@@H](CC(=O)O)c1ccc(O[C@@H]2CCc3c(Cl)cccc32)cc1		
63 nM	CCOc1cccc2c1CC[C@H]2Oc1ccc([C@H](CC(=O)O)OCC)cc1		
31 nM	CCO[C@@H](CC(=O)O)c1ccc(O[C@@H]2CCc3ccccc32)cc1		
